Measured values from different studies.
Target: Activin receptor type-1 (ACVR1, Homo sapiens, UniProt Q04771)
Residues used in one study (Q04771 21-509): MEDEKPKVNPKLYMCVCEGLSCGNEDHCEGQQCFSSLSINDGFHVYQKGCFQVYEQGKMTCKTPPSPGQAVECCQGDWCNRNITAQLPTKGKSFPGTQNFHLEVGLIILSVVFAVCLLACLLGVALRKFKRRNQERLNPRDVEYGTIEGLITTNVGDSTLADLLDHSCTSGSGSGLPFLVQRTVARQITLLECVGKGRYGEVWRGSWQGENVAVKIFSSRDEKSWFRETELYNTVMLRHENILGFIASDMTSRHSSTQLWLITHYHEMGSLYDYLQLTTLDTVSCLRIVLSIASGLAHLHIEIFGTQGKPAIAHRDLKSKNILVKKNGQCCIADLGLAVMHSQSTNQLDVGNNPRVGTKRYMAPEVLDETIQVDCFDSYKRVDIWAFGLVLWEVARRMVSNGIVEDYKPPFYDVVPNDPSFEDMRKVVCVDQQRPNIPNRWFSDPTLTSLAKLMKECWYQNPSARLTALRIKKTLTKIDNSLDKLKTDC

CCCCC(=O)Nc1ccc(-c2ccc3ncn(CCC)c(=O)c3c2)cn1 — remaining binding (binding; competition with immobilised ligand; 0.5 µM): 100%
C1=C/COCc2cc(ccc2OCCN2CCCC2)Nc2nccc(n2)-c2cccc(c2)COC/1 — remaining binding (binding; 0.1 µM): 3.7%
C=CC(=O)N1CCC([C@@H]2CCNc3c(C(N)=O)c(-c4ccc(Oc5ccccc5)cc4)nn32)CC1 — inhibition (cell-free assay; 1 µM): 13%
COc1ccc2oc(-c3ccc4nc(N)oc4c3)c/c(=N\c3ccccc3NC(=O)CCN)c2c1 — remaining binding (binding; 1 µM): 104%
COc1ccc2[nH]c3c4[nH]c5ccc(OC)cc5c4c4c(c3c2c1)C(=O)NC4=O — remaining binding (binding; competition with immobilised ligand; 1 µM): 77%
CC(C)S(=O)(=O)c1ccc2nccc(Nc3ccc4sc(C5CCCC5)nc4c3)c2c1 — activity vs control (enzyme activity; inhibitor; 1 µM): 111%
CO[C@@H]1[C@H](N(C)C(=O)c2ccccc2)C[C@H]2O[C@]1(C)n1c3ccccc3c3c4c(c5c6ccccc6n2c5c31)C(=O)NC4 — inhibition (enzyme activity; inhibitor; 1 µM): 0%
CN1CCN(C(=O)c2ccc(NC(=O)Nc3ccc(N(C)c4ccnc(Nc5ccc(CS(C)(=O)=O)cc5)n4)cc3)cc2)CC1 — remaining binding (binding; competition with immobilised ligand; 1 µM): 28%
